Measured values taken from ChEMBL document CHEMBL1773020, “Discovery of fused bicyclic agonists of the orphan G-protein coupled receptor GPR119 with in vivo activity in rodent models of glucose control” (Bioorg Med Chem Lett, 2011).

What was measured:
[1] = target: T1, Glucose-dependent insulinotropic receptor (Homo sapiens, UniProt Q8TDV5); assay: Agonist activity at human GPR119 by melanophore assay; assay type: functional
T1 sequence (Q8TDV5 whole entry): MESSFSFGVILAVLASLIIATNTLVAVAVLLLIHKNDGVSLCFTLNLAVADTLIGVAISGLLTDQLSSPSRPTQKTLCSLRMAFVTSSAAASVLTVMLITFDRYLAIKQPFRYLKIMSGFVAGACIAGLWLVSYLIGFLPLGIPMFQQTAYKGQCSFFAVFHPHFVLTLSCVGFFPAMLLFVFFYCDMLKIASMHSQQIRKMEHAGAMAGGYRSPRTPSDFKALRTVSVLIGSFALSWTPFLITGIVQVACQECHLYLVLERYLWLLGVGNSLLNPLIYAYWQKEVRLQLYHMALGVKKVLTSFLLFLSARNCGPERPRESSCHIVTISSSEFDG
How it was run: (§1)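 Agonist EC50 measured in melanophores transfected with the human or rat GPR119 receptor sequence. Values are means of multiple determinations (n).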

[2] = target: T2, Glucose-dependent insulinotropic receptor (Homo sapiens) (UniProt Q8TDV5); assay: Agonist activity at human GPR119 by melanophore assay relative to AR231453; assay type: functional
T2 sequence (whole entry): T1 sequence (Q8TDV5 whole entry)
How it was run: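 Melanophores transfected with human GPR119. Apparent Emax is the curve height normalized to the positive control AR231453, which is defined as a full agonist (100% efficacy).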

[3] = target: T3, Glucose-dependent insulinotropic receptor (Rattus norvegicus) (UniProt Q7TQN8); assay: Selectivity ratio of EC50 for rat GPR119 to EC50 for human GPR119
T3 sequence (whole entry): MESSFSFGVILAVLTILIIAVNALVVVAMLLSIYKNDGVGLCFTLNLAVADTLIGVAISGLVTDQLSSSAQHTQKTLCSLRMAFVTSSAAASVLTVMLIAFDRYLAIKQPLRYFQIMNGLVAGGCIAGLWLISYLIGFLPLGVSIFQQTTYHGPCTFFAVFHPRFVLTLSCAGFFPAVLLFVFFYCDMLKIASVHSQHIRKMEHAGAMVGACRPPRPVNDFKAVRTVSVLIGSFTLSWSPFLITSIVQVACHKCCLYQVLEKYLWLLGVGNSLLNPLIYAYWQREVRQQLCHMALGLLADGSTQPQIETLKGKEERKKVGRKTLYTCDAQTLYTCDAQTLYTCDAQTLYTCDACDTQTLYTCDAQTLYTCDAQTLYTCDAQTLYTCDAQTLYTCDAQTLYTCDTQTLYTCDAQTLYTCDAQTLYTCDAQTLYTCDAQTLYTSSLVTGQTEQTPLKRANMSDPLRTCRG

[4] = target: T4, Glucose-dependent insulinotropic receptor (Rattus norvegicus, UniProt Q7TQN8); assay: Agonist activity at rat GPR119 by melanophore assay; assay type: functional; how it was run: as §1
T4 sequence (Q7TQN8 whole entry): T3 sequence (whole entry)

SMILES | EC50 [1] | Emax [2] | Ratio EC50 [3] | EC50 [4]
CC(C)COC(=O)N1CCC(Oc2ncnc3c2cnn3-c2ccc(S(C)(=O)=O)cc2)CC1 | 4.2 nM | 99% |  | 
Cc1nc(OC2CCN(C(=O)OC(C)(C)C)CC2)c2c(C)nn(-c3ccc(S(C)(=O)=O)cc3)c2n1 | 116 nM | 90% |  | 
CN(C)CCOC(=O)N1CCC(Oc2ncnc3c2cnn3-c2ccc(S(C)(=O)=O)cc2)CC1 | > 10000 nM |  |  | 
CC(C)c1noc(C2CCN(c3ncnc4c3cnn4-c3ccc(S(C)(=O)=O)cc3)CC2)n1 | 42 nM |  |  | 
CCOC(=O)N1CCC(Oc2ncnc3c2cnn3-c2ccc(S(C)(=O)=O)cc2)CC1 | 3.8 nM | 91% | 13.9 | 53 nM
CC(C)c1noc(C2CCN(c3ncnc(Nc4ccc(S(C)(=O)=O)cc4)c3[N+](=O)[O-])CC2)n1 | 5.1 nM |  |  | 
CS(=O)(=O)c1ccc(-n2ncc3c(OC4CCN(C(=O)OC5CCOC5)CC4)ncnc32)cc1 (stereo not drawn) | 435 nM | 71% |  | 
CC(C)(C)OC(=O)N1CCC(Oc2ncnc3c2[nH]c(=O)n3-c2ccc(S(C)(=O)=O)cc2F)CC1 | 0.6 nM | 64% |  | 
CC(C)(C)OC(=O)N1CCC(Oc2ncnc3c2cnn3-c2ccc(S(C)(=O)=O)cc2F)CC1 | 0.9 nM | 79% | 21.8 | 19.6 nM
CC(C)(C)OC(=O)N1CCC(Oc2ncnc3c2cnn3-c2ccc(S(C)(=O)=O)cc2)CC1 | 1.1 nM | 96% | 8.9 | 9.8 nM
CC(C)(C)OC(=O)N1CCC(Cc2ncnc3c2cnn3-c2ccc(S(C)(=O)=O)cc2F)CC1 | 3.4 nM | 72% | 25.9 | 88 nM
CC(C)(C)OC(=O)N1CCC(Sc2ncnc3c2cnn3-c2ccc(S(C)(=O)=O)cc2)CC1 | 5.6 nM | 104% | 3 | 15.5 nM
CC(C)(C)OC(=O)N1CCC(Sc2ncnc3c2cnn3-c2ccc(S(C)(=O)=O)cc2F)CC1 | 0.5 nM | 98% | 14.6 | 7.3 nM
CN(CC1CCN(C(=O)OC(C)(C)C)CC1)c1ncnc2c1cnn2-c1ccc(S(C)(=O)=O)cc1 | 11.6 nM | 89% |  | 
CC(C)(C)OC(=O)N1CCC(Oc2ncnc3c2ncn3-c2ccc(S(C)(=O)=O)cc2)CC1 | 33.4 nM | 95% |  | 
CS(=O)(=O)c1ccc(-n2ncc3c(OC4CCN(C(=O)OC5CCCC5)CC4)ncnc32)cc1 | 14.6 nM | 80% | 1.4 | 21 nM

SMILES | EC50 [1] | Emax [2] | Ratio EC50 [3] | EC50 [4]
CC(C)(C)OC(=O)N1CCC([S+]([O-])c2ncnc3c2cnn3-c2ccc(S(C)(=O)=O)cc2)CC1 (stereo not drawn) | 2400 nM |  |  | > 10000 nM
CC(C)c1noc(C2CCN(c3ncnc(Nc4ccc(S(C)(=O)=O)cc4F)c3[N+](=O)[O-])CC2)n1 | 0.65 nM |  |  | 
CCN(CC1CCN(C(=O)OC(C)(C)C)CC1)c1ncnc2c1cnn2-c1ccc(S(C)(=O)=O)cc1 | 6.3 nM | 67% |  | 
CCCCOC(=O)N1CCC(Oc2ncnc3c2cnn3-c2ccc(S(C)(=O)=O)cc2)CC1 | 7.5 nM | 79% |  | 
CC(C)OC(=O)N1CCC(Oc2ncnc3c2cnn3-c2ccc(S(C)(=O)=O)cc2)CC1 | 3.5 nM | 83% |  | 
CC(C)(C)OC(=O)N1CCC(Oc2ncnc3c2nnn3-c2ccc(S(C)(=O)=O)cc2)CC1 | 7.4 nM | 103% | 5.7 | 42 nM
CC(C)(C)OC(=O)N1CCC(Cc2ncnc3c2cnn3-c2ccc(S(C)(=O)=O)cc2)CC1 | 7.3 nM | 91% | 16.4 | 120 nM
CCN(CC1CCN(C(=O)OC(C)C)CC1)c1ncnc2c1cnn2-c1ccc(S(C)(=O)=O)cc1F | 3.4 nM | 82% | 77.6 | 264 nM
CC(C)(C)OC(=O)N1CCC(S(=O)(=O)c2ncnc3c2cnn3-c2ccc(S(C)(=O)=O)cc2)CC1 | > 10000 nM |  |  | > 10000 nM
CC(C)(C)COC(=O)N1CCC(Oc2ncnc3c2cnn3-c2ccc(S(C)(=O)=O)cc2)CC1 | 8.1 nM | 105% | 8 | 65 nM
CC(C)(C)OC(=O)N1CCC(Nc2ncnc3c2cnn3-c2ccc(S(C)(=O)=O)cc2)CC1 | 250 nM | 101% | > 40 | > 10000 nM
CC(C)(C)OC(=O)N1CCC(Oc2ncnc3c(-c4ccc(S(C)(=O)=O)cc4)noc23)CC1 | 0.7 nM | 100% | 24.3 | 17 nM
CC(C)OC(=O)N1CCC(Oc2ncnc3c(-c4ccc(S(C)(=O)=O)cc4)noc23)CC1 | 14 nM | 65% | 3 | 40 nM
CC(C)(C)OC(=O)N1CCC(CNc2ncnc3c2cnn3-c2ccc(S(C)(=O)=O)cc2)CC1 | 265 nM | 87% |  | 
Cc1nn(-c2ccc(S(C)(=O)=O)cc2)c2ncnc(OC3CCN(C(=O)OC(C)(C)C)CC3)c12 | 15 nM | 103% | 3 | 42 nM
